In ChEMBL document CHEMBL4325889, “Natural products hybrids: 3,5,4'-Trimethoxystilbene-5,6,7-trimethoxyflavone chimeric analogs as potential cytotoxic agents against diverse human cancer cells” (Eur J Med Chem, 2019):

Columns and labels:
Type in all cases: functional
HCC 2998 = experiment: Growth inhibition of human HCC2998 cells at 10 uM after 48 hrs by SRB assay relative to control; conditions: HCC 2998, 48 h, read-out: GI
Procedure, shortened: (§1)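 Screened at the National Cancer Institute by the standard NCI protocol using the sulforhodamine B assay, which measures cellular protein. Single dose of 10 µM. Result is percent growth inhibition; values above 100% mean cell number fell below the initial population. Values are the average of duplicates.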

HL-60(TB) = experiment: Growth inhibition of human HL-60(TB) cells at 10 uM after 48 hrs by SRB assay relative to control; conditions: HL-60, 48 h, read-out: GI
Procedure, shortened: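 Run at NCI under its standard single-dose protocol against a leukemia cell panel. Cells were exposed to 10 µM; growth was read by sulforhodamine B staining of cellular protein and expressed as % growth inhibition versus untreated control. Values above 100% mean the cell population fell below the starting count (cytocidal). Each value is the average of duplicates.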

CCRF-CEM = experiment: Growth inhibition of human CCRF-CEM cells at 10 uM after 48 hrs by SRB assay relative to control; conditions: read-out: GI; procedure, shortened: as §1
OVCAR-5 = experiment: Growth inhibition of human OVCAR5 cells at 10 uM after 48 hrs by SRB assay relative to control; conditions: OVCAR-5, 48 h, read-out: GI; procedure, shortened: as §1
IGROV-1 = experiment: Growth inhibition of human IGROV1 cells at 10 uM after 48 hrs by SRB assay relative to control; conditions: IGROV-1, 48 h, read-out: GI; procedure, shortened: as §1
UACC-257 = experiment: Growth inhibition of human UACC257 cells at 10 uM after 48 hrs by SRB assay relative to control; conditions: UACC-257, 48 h, read-out: GI
Procedure, shortened: (§2)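 NCI screen against its human cancer cell line panel by the standard NCI protocol, SRB protein stain. Single dose of 10 μM. Percent growth inhibition versus control; values above 100% mean the cell population fell below the starting number. Each value is the mean of duplicates.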

NCI-H522 = experiment: Growth inhibition of human NCI-H522 cells at 10 uM after 48 hrs by SRB assay relative to control; conditions: NCI-H522, 48 h, read-out: GI; procedure, shortened: as §1
SF-539 = experiment: Growth inhibition of human SF539 cells at 10 uM after 48 hrs by SRB assay relative to control; conditions: SF-539, 48 h, read-out: GI; procedure, shortened: as §1
SW-620 = experiment: Growth inhibition of human SW620 cells at 10 uM after 48 hrs by SRB assay relative to control; conditions: SW-620, 48 h, read-out: GI; procedure, shortened: as §2
PC-3 = experiment: Growth inhibition of human PC3 cells at 10 uM after 48 hrs by SRB assay relative to control; conditions: PC-3, 48 h, read-out: GI; procedure, shortened: as §1
OVCAR-4 = experiment: Growth inhibition of human OVCAR4 cells at 10 uM after 48 hrs by SRB assay relative to control; conditions: OVCAR-4, 48 h, read-out: GI; procedure, shortened: as §1
NCI/ADR-RES = experiment: Growth inhibition of human NCI/ADR-RES cells at 10 uM after 48 hrs by SRB assay relative to control; conditions: read-out: GI; procedure, shortened: as §1
SK-MEL-28 = experiment: Growth inhibition of human SK-MEL-28 cells at 10 uM after 48 hrs by SRB assay relative to control; conditions: SK-MEL-28, 48 h, read-out: GI; procedure, shortened: as §1
OVCAR-3 = experiment: Growth inhibition of human OVCAR3 cells at 10 uM after 48 hrs by SRB assay relative to control; conditions: OVCAR-3, 48 h, read-out: GI; procedure, shortened: as §1
RPMI-8226 = experiment: Growth inhibition of human RPMI8226 cells at 10 uM after 48 hrs by SRB assay relative to control; conditions: RPMI-8226, 48 h, read-out: GI; procedure, shortened: as §1
SK-MEL-5 = experiment: Growth inhibition of human SK-MEL-5 cells at 10 uM after 48 hrs by SRB assay relative to control; conditions: SK-MEL-5, 48 h, read-out: GI; procedure, shortened: as §1
MCF7 = experiment: Growth inhibition of human MCF7 cells at 10 uM after 48 hrs by SRB assay relative to control; conditions: MCF7, 48 h, read-out: GI; procedure, shortened: as §1
CAKI-1 = experiment: Growth inhibition of human Caki1 cells at 10 uM after 48 hrs by SRB assay relative to control; conditions: CAKI-1, 48 h, read-out: GI; procedure, shortened: as §1
HOP-92 = experiment: Growth inhibition of human HOP92 cells at 10 uM after 48 hrs by SRB assay relative to control; conditions: HOP-92, 48 h, read-out: GI; procedure, shortened: as §1
BT-549 = experiment: Growth inhibition of human BT549 cells at 10 uM after 48 hrs by SRB assay relative to control; conditions: BT-549, 48 h, read-out: GI; procedure, shortened: as §1
LOX IMVI = experiment: Growth inhibition of human LOXIMVI cells at 10 uM after 48 hrs by SRB assay relative to control; conditions: read-out: GI; procedure, shortened: as §1
RXF 393 = experiment: Growth inhibition of human RXF393 cells at 10 uM after 48 hrs by SRB assay relative to control; conditions: RXF 393, 48 h, read-out: GI; procedure, shortened: as §1
SK-MEL-2 = experiment: Growth inhibition of human SK-MEL-2 cells at 10 uM after 48 hrs by SRB assay relative to control; conditions: SK-MEL-2, 48 h, read-out: GI; procedure, shortened: as §1
K562 = experiment: Growth inhibition of human K562 cells at 10 uM after 48 hrs by SRB assay relative to control; conditions: K562, 48 h, read-out: GI; procedure, shortened: as §1
SF-295 = experiment: Growth inhibition of human SF295 cells at 10 uM after 48 hrs by SRB assay relative to control; conditions: SF-295, 48 h, read-out: GI; procedure, shortened: as §1
NCI-H23 = experiment: Growth inhibition of human NCI-H23 cells at 10 uM after 48 hrs by SRB assay relative to control; conditions: NCI-H23, 48 h, read-out: GI; procedure, shortened: as §1
U-251 = experiment: Growth inhibition of human U251 cells at 10 uM after 48 hrs by SRB assay relative to control; conditions: U-251, 48 h, read-out: GI; procedure, shortened: as §2
MDA-MB-468 = experiment: Growth inhibition of human MDA-MB-468 cells at 10 uM after 48 hrs by SRB assay relative to control; conditions: MDA-MB-468, 48 h, read-out: GI; procedure, shortened: as §1
SR = experiment: Growth inhibition of human SR cells at 10 uM after 48 hrs by SRB assay relative to control; conditions: read-out: GI; procedure, shortened: as §2
SNB-75 = experiment: Growth inhibition of human SNB75 cells at 10 uM after 48 hrs by SRB assay relative to control; conditions: SNB-75, 48 h, read-out: GI; procedure, shortened: as §2
MOLT-4 = experiment: Growth inhibition of human MOLT4 cells at 10 uM after 48 hrs by SRB assay relative to control; conditions: MOLT-4, 48 h, read-out: GI; procedure, shortened: as §1
Hs-578T = experiment: Growth inhibition of human Hs 578T cells at 10 uM after 48 hrs by SRB assay relative to control; conditions: read-out: GI; procedure, shortened: as §1
DU-145 = experiment: Growth inhibition of human DU145 cells at 10 uM after 48 hrs by SRB assay relative to control; conditions: DU-145, 48 h, read-out: GI; procedure, shortened: as §1

SMILES | inhibition of growth at 10 µM (HCC 2998) [%] | inhibition of growth at 10 µM (HL-60(TB)) [%] | inhibition of growth at 10 µM (CCRF-CEM) [%] | inhibition of growth at 10 µM (OVCAR-5) [%] | inhibition of growth at 10 µM (IGROV-1) [%] | inhibition of growth at 10 µM (UACC-257) [%] | inhibition of growth at 10 µM (NCI-H522) [%] | inhibition of growth at 10 µM (SF-539) [%] | inhibition of growth at 10 µM (SW-620) [%] | inhibition of growth at 10 µM (PC-3) [%] | inhibition of growth at 10 µM (OVCAR-4) [%] | inhibition of growth at 10 µM (NCI/ADR-RES) [%] | inhibition of growth at 10 µM (SK-MEL-28) [%] | inhibition of growth at 10 µM (OVCAR-3) [%] | inhibition of growth at 10 µM (RPMI-8226) [%] | inhibition of growth at 10 µM (SK-MEL-5) [%] | inhibition of growth at 10 µM (MCF7) [%] | inhibition of growth at 10 µM (CAKI-1) [%] | inhibition of growth at 10 µM (HOP-92) [%] | inhibition of growth at 10 µM (BT-549) [%] | further results
COc1cc2oc(-c3cccc(NC(=O)c4ccccc4)c3)cc(=O)c2c(OC)c1OC | 12.2 | 39.5 | 54.3 | -0.09 | 21.6 | 0.33 | 50.7 | 32.2 | 8.49 | 46.9 | 18.3 | 25.5 | 26.8 | 15.8 | 73.4 | 36.8 | 22.7 | 12.8 | 52.4 | 25.9 | inhibition of growth at 10 µM (LOX IMVI): 38.3%; inhibition of growth at 10 µM (RXF 393): 25.6%; inhibition of growth at 10 µM (SK-MEL-2): 23.2%; inhibition of growth at 10 µM (K562): 56.9%; inhibition of growth at 10 µM (SF-295): 22.2%; inhibition of growth at 10 µM (NCI-H23): 27.1%; inhibition of growth at 10 µM (U-251): 16.3%; inhibition of growth at 10 µM (MDA-MB-468): 15.8%; inhibition of growth at 10 µM (SR): 68.4%; inhibition of growth at 10 µM (SNB-75): 22.6%; inhibition of growth at 10 µM (MOLT-4): 59.4%; inhibition of growth at 10 µM (Hs-578T): 2.76%; inhibition of growth at 10 µM (DU-145): 14.5%
COc1cccc(NC(=O)c2cccc(-c3cc(=O)c4c(O)c(OC)c(OC)cc4o3)c2)c1 | -3.54 | 17.5 | 34.7 | 8.5 | 12 | 8.74 | 59.8 | 20.7 | 18.4 | 39.3 | 48 | 25.8 | 14.2 | 10.6 | 53.6 | 26.8 | 13.2 | 32.4 | 33.6 | 30.5 | inhibition of growth at 10 µM (LOX IMVI): 36.8%; inhibition of growth at 10 µM (RXF 393): 25.8%; inhibition of growth at 10 µM (SK-MEL-2): 2.64%; inhibition of growth at 10 µM (K562): 16.9%; inhibition of growth at 10 µM (SF-295): 17.6%; inhibition of growth at 10 µM (NCI-H23): 25.4%; inhibition of growth at 10 µM (U-251): 23.9%; inhibition of growth at 10 µM (MDA-MB-468): 46%; inhibition of growth at 10 µM (SR): 47.7%; inhibition of growth at 10 µM (SNB-75): 1.94%; inhibition of growth at 10 µM (MOLT-4): 24.2%; inhibition of growth at 10 µM (Hs-578T): 45.5%; inhibition of growth at 10 µM (DU-145): 19.4%
